In the library only some 1.4% were active in any assay of this set; here they are far more common.
CTSL1 counter – counter-screen for PFM18AAP inhibitors: inhibitors of F. hepatica cathepsin L1; recombinant F. hepatica cathepsin L1, Z-Leu-Arg-MCA fluorescence; inhibition, % at 5.96 µM; AID 1906; 0.49% of 300,000 active;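 active means inhibition above the mean of all tested compounds plus 3 SD, set per screening campaign, cut at about 17% in these data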
PAD4 inh – PAD4 (human) enzyme inhibition; Q9UM07; recombinant PAD4, RCA probe fluorescence polarization; inhibition, % at 6.36 µM; 0.41% of 330,000 active; AID 485272;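 active means percent inhibition above a cutoff equal to the mean of all tested compounds plus 3 SD, cut at about 15% in these data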
GSTO1 inh – blocks human GSTO1 in RBBP9 counter-screen | P78417 | recombinant GSTO1, activity-based probe fluorescence polarization | inhibition, % at 5.96 µM | 1.1% of 300,000 active;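 active means inhibition above the campaign mean inhibition plus 3 SD, cut at about 35% in these data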
Target sequence (P78417 whole entry, looked up): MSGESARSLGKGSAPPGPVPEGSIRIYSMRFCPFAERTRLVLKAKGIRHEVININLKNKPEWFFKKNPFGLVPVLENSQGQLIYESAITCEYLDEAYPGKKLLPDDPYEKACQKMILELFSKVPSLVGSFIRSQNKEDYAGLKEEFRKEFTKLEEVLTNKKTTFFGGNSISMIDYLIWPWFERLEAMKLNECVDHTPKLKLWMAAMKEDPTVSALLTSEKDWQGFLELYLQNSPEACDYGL
TDP2 inh – TDP2 (human) inhibition, absorbance primary screen | AID 720702 | O95551 | recombinant TDP2, T5PNP hydrolysis, p-nitrophenol absorbance 415 nm | inhibition, % at 12.8 µM | 0.34% of 370,000 active;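 active means inhibition above the mean of all tested compounds plus 3 SD, set per campaign, cut at about 25% in these data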
Target sequence (O95551 whole entry, looked up): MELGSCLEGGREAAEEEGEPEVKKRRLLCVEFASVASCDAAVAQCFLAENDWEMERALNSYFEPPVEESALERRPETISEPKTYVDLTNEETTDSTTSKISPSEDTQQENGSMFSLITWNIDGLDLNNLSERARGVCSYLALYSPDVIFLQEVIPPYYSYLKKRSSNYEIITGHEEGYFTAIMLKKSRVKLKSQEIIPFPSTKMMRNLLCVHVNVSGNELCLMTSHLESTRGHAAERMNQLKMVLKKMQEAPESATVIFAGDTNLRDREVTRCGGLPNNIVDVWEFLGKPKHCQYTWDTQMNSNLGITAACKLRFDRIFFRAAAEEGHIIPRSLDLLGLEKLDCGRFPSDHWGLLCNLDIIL
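Evaluation: % inhibition relative to enzyme-containing and enzyme-free wells. Material: recombinant human TDP2. Benchmarks: enzyme-free and DMSO wells. Timing: enzyme reaction with compound for 2 h at 37 °C. Compound dosing: 12.8 µM only. Measured by: p-Nitrophenol epi absorbance. Reagent: T5PNP substrate at 5 mM, a TopII-DNA adduct mimic. Replication: single well per compound.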
GSTO1 inh conf – GSTO1 (human) inhibition, confirmation; shares compounds with GSTO1 inh; recombinant GSTO1, probe fluorescence polarization; inhibition, % at 5.96 µM; 54% of 2,400 active; AID 2176;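 active means inhibition above the primary screen's cutoff, its mean inhibition plus 3 SD, cut at about 35% in these data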;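 further: loss of polarization as inhibitors block binding of rhodamine sulfonate ester activity probe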
GSTO1 recomb ABPP – GSTO1 (human) inhibition by gel ABPP | shares compounds with GSTO1 inh | 30% of 130 active | AID 463110 | recombinant GSTO1, gel ABPP SE-Rh probe fluorescence | inhibition, % at 1 µM;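 active means inhibition of the enzyme GSTO1 above about 75%, limit read from the data; inactive means inhibition below that limit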
Numbers stand for hits; . = inactive; / = no result shown; ! = repeats disagree.

SMILES | CTSL1 counter | PAD4 inh | GSTO1 inh | TDP2 inh | GSTO1 inh conf | others
Oc1cccc(C=Nc2cccc3ccccc23)c1O | . | . | 88 | . | .
CCCC(=O)N(Cc1cc(=O)[nH]c2ccccc12)c1ccc(OC)cc1 | . | . | . | . | /
COc1ccc(C(C(=O)N(C)C2CCCC2)N(Cc2ccc(F)cc2)C(=O)c2sccc2Cl)cc1OC (stereo unspecified) | / | / | / | . | /
O=C(c1ccc([N+](=O)[O-])s1)N1CCN(c2ccccn2)CC1 | . | . | . | . | /
CC(C)(C)C(=O)O[C@@H]1CCC[C@@]2(C(=O)N(Cc3ccccc3)c3ccccc32)[C@H]1NC(=O)CCc1ccccc1 | / | / | / | . | /
CCN(CC)S(=O)(=O)c1ccc(NS(=O)(=O)c2ccc3oc(=O)[nH]c3c2)cc1 | . | . | 44 | . | 58
COCCN(CCOC)Cc1cc(=O)oc2ccc3ccccc3c12 | / | / | / | . | /
CN1CCN(C2=C(NS(=O)(=O)c3ccccc3)C(=O)c3ccccc3C2=O)CC1 | . | . | 46 | / | .
CC(C)(CNC(=O)COc1ccccc1Cc1ccccc1)N1CCOCC1 | . | . | . | . | /
C#CC(=O)N(c1cccc(OC)c1)C(C(=O)NC1CCCC1)c1cccs1 (stereo unspecified) | . | . | 76 | . | 76
CCOC(=O)C1CCN(C(=O)C(C)(C)NC(=O)Nc2ccc3c(c2)CCC3)CC1 | / | / | / | . | /
CCOC(=O)c1csc(NC(=O)C2CCCN(S(=O)(=O)c3ccc([N+](=O)[O-])cc3)C2)n1 (stereo unspecified) | / | / | / | . | /
Cn1c(=O)c2ccccc2n2c(CCl)nnc12 | 28 | . | 80 | . | 86 | GSTO1 recomb ABPP=.
CC1=CC(=O)c2ccccc2C1=O | . | . | 39! | . | 50
CCN(CC)c1ccc(C=Nc2ccc(N(C)C)cc2)c(O)c1 | . | . | 66 | . | .
COC(=O)CCC(=O)OC1(C)C(=O)C=C2C=C(C3CC3)N(Cc3ccc4c(c3)OCO4)C=C2C1=O (stereo unspecified) | . | . | 44 | . | .
CN(C)c1cccc(NC(=O)c2cccc3ccccc23)c1 | . | . | 38 | . | .
C[C@H](O)[C@@H]1C(=O)N2CCc3c([nH]c4c(-c5ccccc5)cccc34)[C@@H]2C[C@@H]1N(C)CC1CCCCC1 | / | / | / | . | /
CCc1c(C)nc(SCC(=O)Nc2nc(-c3ccc(OC)cc3)cs2)[nH]c1=O | . | . | . | . | /
COC(=O)[C@]12C[C@H](CC(=O)NCc3cccc4ccccc34)C(=O)N(Cc3ccco3)C1=C[C@H](C(C)C)O[C@@H]2C1CC1 | / | / | / | . | /
COc1ccc(CCn2c(NN)nc3c2c(=O)[nH]c(=O)n3C)cc1 | . | . | 41 | . | .
COc1cc(Cl)ccc1OC1(C)CCN(Cc2cccc(OC)c2OC)C1 (stereo unspecified) | / | / | / | . | /
CCC1Oc2ccc(C)cc2N(CC(=O)NC2CCCCC2)C1=O (stereo unspecified) | . | . | . | . | /
O=C1c2ccccc2C(=O)C2OC12 (stereo unspecified) | . | . | 76 | / | .
N#CC1=C(N)NC(=S)C(C(N)=O)C1c1ccc([N+](=O)[O-])cc1 (stereo unspecified) | . | . | . | . | /
SMILES | CTSL1 counter | PAD4 inh | GSTO1 inh | TDP2 inh | GSTO1 inh conf | others
O=S(=O)(c1ccc(Cl)s1)N1CCC(c2cn3ccccc3n2)CC1 | / | / | / | . | /
COc1cccc(-c2nc(CCl)cs2)c1 | . | . | 83 | . | 95 | GSTO1 recomb ABPP=.
CCc1ccc(NC(=O)c2cc(S(=O)(=O)N3CCCC3)ccc2F)cc1 | / | / | / | . | /
COC(=O)CCC(=O)OC1(C)C(=O)C=C2C=C(C3CC3)N(CCc3ccccn3)C=C2C1=O (stereo unspecified) | . | . | 43 | . | .
CCC(=O)N=c1ccn(C2=Nc3ccccc3NC2=C(C#N)C#N)cc1 | . | . | 63 | . | .
C#CC(=O)N(c1ccc(OC)c(OC)c1)C(C(=O)NC1CCCC1)c1cccs1 (stereo unspecified) | . | . | 48 | . | 52
COc1cccc(NC(=O)NC2(C(F)(F)F)Oc3ccccc3O2)c1 | . | . | 41 | . | .
CCc1ccc(-c2nc(CCl)cs2)cc1 | . | . | 92 | . | 98 | GSTO1 recomb ABPP=81
Nc1ccc2c(S(=O)(=O)O)cccc2c1S(=O)(=O)O | / | / | / | . | /
C=CCSC1=N/C(=C\C=C\c2ccco2)C(=O)S1 | . | . | 45 | . | .
COc1ccc(N(Cc2cc(=O)[nH]c3ccccc23)C(=O)CCl)cc1 | . | . | 79 | . | 95 | GSTO1 recomb ABPP=.
CCC[C@H]1[C@@H](OC(=O)NCc2ccc(Cl)c(Cl)c2)CC[C@@]23CCCN2C(=O)CCC[C@@H]13 | / | / | / | . | /
COc1cccc(/C=C2\CC3(OC(=O)c4ccc(Cl)cc4)CCCN2C3)c1 (stereo unspecified) | / | / | / | . | /
C=CCNC(=S)N/N=C/c1ccc(C)c([N+](=O)[O-])c1 | . | . | . | . | /
COc1cc(/C=N/NS(=O)(=O)c2ccc(C(C)(C)C)cc2)cc([N+](=O)[O-])c1O | . | . | 50 | . | 64
C/C(=C\C(=O)c1ccccc1)Nc1ccc(O)cc1 | . | 50 | 78 | . | .
COc1ccc(OC)c2sc(N3CCN(C(=O)c4ccc([N+](=O)[O-])s4)CC3)nc12 | . | . | 54 | . | .
NC(=O)c1ccccc1NC(=O)Nc1cccc2ccccc12 | . | . | . | . | /
CCC[C@H]1[C@@H](NC(=O)c2cccnc2)CC[C@@]23CCCN2C(=O)CCC[C@@H]13 | / | / | / | . | /
C/C(=N\Nc1ccc(C)c(Cl)c1)c1cccnc1 | . | . | . | . | /
O=c1c2ccccc2[nH]c2ccc(O)cc12 | . | . | 46 | . | .
O=C(NC1CCCC1)c1ccc2nc(-c3ccco3)c(-c3ccco3)nc2c1 | . | . | 63 | / | 38
O=[N+]([O-])c1ccc(C=Nc2ccc(Cl)c([N+](=O)[O-])c2)s1 | / | / | / | . | /
O=[N+]([O-])c1ccc(/C=N/n2cnc3ccccc32)s1 | . | . | 55 | . | .
CC1(OC(=O)c2ccc(Cl)nc2)C(=O)C=C2C=C(c3ccsc3)OC=C2C1=O (stereo unspecified) | . | . | . | / | /
SMILES | CTSL1 counter | PAD4 inh | GSTO1 inh | TDP2 inh | GSTO1 inh conf | others
Cc1cccc[n+]1C1C(c2ccc([N+](=O)[O-])cc2)C(C#N)=C(C(=C=[N-])C#N)NC1(O)C1CC1 (stereo unspecified) | . | . | 40 | . | 48
O=C(Cc1ccc(Cl)cc1)N/N=C/c1ccccc1 | . | . | . | . | /
Cc1cc(C)nc(N(C#N)CC(=O)N(c2ccccc2)C(C)C)n1 | . | . | . | . | /
CCOc1cccc(CNc2ccc(O)cc2)c1OCc1ccccc1Cl | . | . | 77 | . | .
COc1ccc(-c2cn[nH]c2-c2ccc(OC)cc2O)cc1 | . | . | . | . | /
CN1CCN(C2=C(NS(=O)(=O)c3cccs3)C(=O)c3ccccc3C2=O)CC1 | . | . | . | . | /
Cc1ccn2cc(-c3ccc(O)c(O)c3)nc2c1 | . | . | 60 | . | .
O=C(NNC(=O)c1ccccc1Cl)c1ccccc1Cl | . | . | . | . | /
O=C(OCC(=O)c1c[nH]c2ccccc12)c1ccc([N+](=O)[O-])s1 | . | . | 46 | . | .
Cc1cccc(NC(=O)CSc2nnc(-c3ccco3)c(-c3ccco3)n2)c1C | . | . | 42 | / | .
